Laboratory results as given in ChEMBL document CHEMBL1833916, “Synthesis and biological evaluation of 4-piperidinecarboxylate and 4-piperidinecyanide derivatives for T-type calcium channel blockers” (Bioorg Med Chem Lett, 2011).
Activity calls are given as the source filed them. The calls are words filed in the database; no cut-off is given here.

Key:
[1] = molecular target: T1, Voltage-dependent T-type calcium channel subunit alpha-1G (Homo sapiens, UniProt O43497); assay: Inhibition of T-type calcium channel alpha1G expressed in human HEK293 cells assessed as KCl-induced depolarization at 10 uM after 60 mins by FDSS6000 assay; type: cell-based
[2] = Metabolic stability in human hepatic microsomes at 1 uM after 60 mins by LC-MS/MS analysis; type: ADME, Liver; settings: 1 h
In short: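 Human liver microsomes (0.5 mg/ml) with compound (1 μM) in 0.1 M potassium phosphate, pH 7.4, at 37 °C; started with β-NADPH (1.2 mM). Sampled at 0, 5, 15, 30 and 60 min, quenched with acetonitrile containing internal standard, analysed by LC–MS/MS. Reported as % parent remaining; mean of duplicate experiments.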

[3] = molecular target: T1, Voltage-dependent T-type calcium channel subunit alpha-1G; assay: Inhibition of T-type calcium channel alpha1G expressed in human HEK293 cells assessed as KCl-induced depolarization after 60 mins by FDSS6000 assay; type: cell-based
[4] = molecular target: Voltage-gated inwardly rectifying potassium channel KCNH2 (Homo sapiens, UniProt Q12809); assay: Inhibition of human ERG by patch clamp assay
Rattus norvegicus [5] = assay: Antiallodynic activity in rat spinal nerve ligation model of neuropathic pain assessed as suppression of mechanical allodynia at 100 mg/kg, po after 5 hrs; type: functional, organism-based; design: dose 100 mg/kg
In short: (§1)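 Rats with induced neuropathic pain, dosed orally at 100 mg/kg (n = 5 per group), with gabapentin 100 mg/kg po as reference. Mechanical and cold allodynia were followed over days after nerve injury and hours after dosing. Significance was tested by unpaired t-test (P < 0.05).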

Rattus norvegicus [6] = assay: Antiallodynic activity in rat spinal nerve ligation model of neuropathic pain assessed as inhibition of cold allodynia at 100 mg/kg, po after 5 hrs; type: functional, organism-based; design: dose 100 mg/kg; in short: as §1

T1 sequence (O43497 whole entry): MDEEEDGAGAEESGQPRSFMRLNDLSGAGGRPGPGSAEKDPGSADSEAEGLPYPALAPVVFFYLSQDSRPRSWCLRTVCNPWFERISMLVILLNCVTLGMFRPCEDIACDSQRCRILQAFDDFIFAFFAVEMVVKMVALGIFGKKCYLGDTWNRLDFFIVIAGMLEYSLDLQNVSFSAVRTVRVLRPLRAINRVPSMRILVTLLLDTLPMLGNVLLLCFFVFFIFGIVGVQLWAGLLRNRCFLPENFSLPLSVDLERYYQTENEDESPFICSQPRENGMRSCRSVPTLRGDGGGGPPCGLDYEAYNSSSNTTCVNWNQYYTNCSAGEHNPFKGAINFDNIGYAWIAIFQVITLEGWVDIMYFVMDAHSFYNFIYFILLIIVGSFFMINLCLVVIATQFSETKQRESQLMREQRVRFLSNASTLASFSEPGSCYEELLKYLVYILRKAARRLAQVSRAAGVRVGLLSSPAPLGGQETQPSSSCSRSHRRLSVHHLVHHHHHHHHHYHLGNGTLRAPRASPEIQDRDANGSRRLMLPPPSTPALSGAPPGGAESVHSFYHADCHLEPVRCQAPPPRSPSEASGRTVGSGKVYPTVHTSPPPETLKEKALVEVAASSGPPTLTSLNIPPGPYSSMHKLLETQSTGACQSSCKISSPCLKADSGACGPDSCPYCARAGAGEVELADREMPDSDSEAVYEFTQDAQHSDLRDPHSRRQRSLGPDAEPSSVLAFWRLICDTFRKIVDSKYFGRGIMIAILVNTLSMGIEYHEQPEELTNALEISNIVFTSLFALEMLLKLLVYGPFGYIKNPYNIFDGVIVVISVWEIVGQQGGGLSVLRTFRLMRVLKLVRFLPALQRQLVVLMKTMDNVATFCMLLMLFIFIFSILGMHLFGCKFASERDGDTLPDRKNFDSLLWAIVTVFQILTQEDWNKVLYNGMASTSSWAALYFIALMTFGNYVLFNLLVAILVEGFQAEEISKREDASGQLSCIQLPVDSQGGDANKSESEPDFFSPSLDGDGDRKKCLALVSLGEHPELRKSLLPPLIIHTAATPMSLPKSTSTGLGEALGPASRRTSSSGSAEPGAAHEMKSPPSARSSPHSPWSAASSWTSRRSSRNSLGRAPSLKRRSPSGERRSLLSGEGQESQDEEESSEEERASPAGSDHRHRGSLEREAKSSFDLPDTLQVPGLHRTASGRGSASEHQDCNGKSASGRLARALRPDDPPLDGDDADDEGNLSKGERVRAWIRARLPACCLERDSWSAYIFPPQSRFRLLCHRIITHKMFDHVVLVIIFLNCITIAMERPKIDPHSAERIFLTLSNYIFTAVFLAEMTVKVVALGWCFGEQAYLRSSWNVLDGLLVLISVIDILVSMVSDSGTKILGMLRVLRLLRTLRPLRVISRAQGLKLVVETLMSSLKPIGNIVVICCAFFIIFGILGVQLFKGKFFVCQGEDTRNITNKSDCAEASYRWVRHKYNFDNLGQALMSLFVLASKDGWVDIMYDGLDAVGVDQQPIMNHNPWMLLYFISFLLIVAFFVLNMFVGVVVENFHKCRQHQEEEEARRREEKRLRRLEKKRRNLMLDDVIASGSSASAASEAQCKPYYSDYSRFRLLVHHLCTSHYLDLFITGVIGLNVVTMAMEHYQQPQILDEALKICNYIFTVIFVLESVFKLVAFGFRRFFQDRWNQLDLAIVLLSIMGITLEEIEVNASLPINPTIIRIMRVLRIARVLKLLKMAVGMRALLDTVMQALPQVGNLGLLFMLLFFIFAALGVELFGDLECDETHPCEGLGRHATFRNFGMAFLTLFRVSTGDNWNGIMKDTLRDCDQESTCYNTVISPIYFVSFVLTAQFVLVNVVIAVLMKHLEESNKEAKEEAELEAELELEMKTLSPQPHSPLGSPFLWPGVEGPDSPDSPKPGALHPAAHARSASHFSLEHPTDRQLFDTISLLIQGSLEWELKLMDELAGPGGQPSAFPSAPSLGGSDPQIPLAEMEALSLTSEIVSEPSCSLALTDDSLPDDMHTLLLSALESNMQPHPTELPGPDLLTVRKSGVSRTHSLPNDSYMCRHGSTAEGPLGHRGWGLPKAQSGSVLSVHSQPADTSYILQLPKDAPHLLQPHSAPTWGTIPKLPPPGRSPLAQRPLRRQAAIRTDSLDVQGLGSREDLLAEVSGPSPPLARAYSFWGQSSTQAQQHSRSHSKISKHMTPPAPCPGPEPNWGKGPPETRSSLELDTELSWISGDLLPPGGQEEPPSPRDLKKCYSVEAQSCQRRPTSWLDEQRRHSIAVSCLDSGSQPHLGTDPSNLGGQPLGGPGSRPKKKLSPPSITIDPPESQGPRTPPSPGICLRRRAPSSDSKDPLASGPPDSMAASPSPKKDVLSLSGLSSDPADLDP
Chain of Voltage-gated inwardly rectifying potassium channel KCNH2 (Q12809 whole entry): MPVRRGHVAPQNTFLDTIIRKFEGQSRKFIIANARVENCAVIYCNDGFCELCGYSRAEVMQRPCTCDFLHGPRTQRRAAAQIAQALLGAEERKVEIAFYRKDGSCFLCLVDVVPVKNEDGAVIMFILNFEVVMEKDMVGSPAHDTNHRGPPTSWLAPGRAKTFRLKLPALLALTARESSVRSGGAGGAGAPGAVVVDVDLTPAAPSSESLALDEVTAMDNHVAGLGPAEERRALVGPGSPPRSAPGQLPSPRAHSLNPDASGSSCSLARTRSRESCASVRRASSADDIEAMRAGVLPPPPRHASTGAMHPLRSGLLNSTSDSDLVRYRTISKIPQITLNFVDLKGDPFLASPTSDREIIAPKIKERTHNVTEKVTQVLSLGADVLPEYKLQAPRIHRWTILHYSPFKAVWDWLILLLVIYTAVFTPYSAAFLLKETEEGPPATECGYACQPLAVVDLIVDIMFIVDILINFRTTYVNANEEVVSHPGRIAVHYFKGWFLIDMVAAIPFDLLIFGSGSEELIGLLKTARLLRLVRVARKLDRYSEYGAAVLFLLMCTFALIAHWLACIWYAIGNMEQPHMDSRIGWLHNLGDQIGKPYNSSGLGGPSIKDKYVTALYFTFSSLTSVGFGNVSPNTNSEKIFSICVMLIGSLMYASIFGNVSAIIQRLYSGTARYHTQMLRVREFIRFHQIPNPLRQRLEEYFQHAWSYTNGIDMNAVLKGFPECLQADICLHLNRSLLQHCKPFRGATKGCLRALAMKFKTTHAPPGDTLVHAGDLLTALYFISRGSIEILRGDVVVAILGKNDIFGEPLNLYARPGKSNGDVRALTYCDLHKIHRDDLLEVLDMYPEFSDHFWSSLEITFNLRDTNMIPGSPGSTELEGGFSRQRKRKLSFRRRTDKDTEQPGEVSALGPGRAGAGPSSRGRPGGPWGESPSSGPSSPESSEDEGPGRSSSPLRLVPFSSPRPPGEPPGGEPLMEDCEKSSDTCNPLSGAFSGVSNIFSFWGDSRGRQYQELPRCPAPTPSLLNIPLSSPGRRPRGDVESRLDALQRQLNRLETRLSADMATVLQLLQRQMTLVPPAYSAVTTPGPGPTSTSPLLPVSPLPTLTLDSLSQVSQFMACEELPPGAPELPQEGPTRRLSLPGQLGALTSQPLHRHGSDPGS

Row | SMILES | inhibition [1] [%] | IC50 [4] [nM] | further results
1 | CC(C)Cc1cc(C(=O)NCC2(C#N)CCN(Cc3cccc(C(F)(F)F)c3)CC2)nn1-c1ccccc1 | 15.8 | – | –
2 | COc1cc(OC)cc(C(=O)NCC2(C#N)CCN(Cc3cccc(C(F)(F)F)c3)CC2)c1 | 15.8 | – | –
3 | CC1(C)Oc2ccccc2C=C1CN1CCC(C#N)(CNC(=O)c2cc(Cl)cc(Cl)c2)CC1 | 13.6 | – | –
4 | N#CC1(CNC(=O)c2cc(Cl)cc(Cl)c2)CCN(Cc2ccc(C(F)(F)F)cc2)CC1 | 8.7 | – | –
5 | COC(=O)C1(CNC(=O)c2cc(OC)cc(OC)c2)CCN(Cc2ccc(C(F)(F)F)cc2)CC1 | 64.3 | – | Stability [2]: Unstable; IC50 [3]: 4.18 µM
6 | COc1cccc(CN2CCC(C#N)(CNC(=O)c3cc(Cl)cc(Cl)c3)CC2)c1 | 8.33 | – | –
7 | COc1cc(OC)cc(C(=O)NCC2(C#N)CCN(CC3=Cc4ccccc4OC3(C)C)CC2)c1 | 44.3 | 4730 | –
8 | COc1cc(OC)cc(C(=O)NCC2(C(=O)O)CCN(Cc3ccc(C(F)(F)F)cc3)CC2)c1.Cl | – | – | Stability [2]: Stable; Activity (Rattus norvegicus [5]): Active; inhibition (Rattus norvegicus [6]): Active; IC50 [3]: 7.31 µM
9 | COC(=O)C1(CNC(=O)c2cc(OC)cc(OC)c2)CCN(Cc2cccc(OC)c2)CC1 | 56.2 | 310 | –
10 | N#CC1(CNC(=O)c2cc(Cl)cc(Cl)c2)CCN(Cc2ccccc2C(F)(F)F)CC1 | 9.99 | – | –
11 | COc1ccccc1CN1CCC(C#N)(CNC(=O)c2cc(Cl)cc(Cl)c2)CC1 | 19.3 | – | –
12 | COC(=O)C1(CNC(=O)c2cc(OC)cc(OC)c2)CCN(Cc2ccc(OC)cc2)CC1 | 59 | 480 | –
13 | COC(=O)C1(CNC(=O)c2cc(Cl)cc(Cl)c2)CCN(Cc2cccc(OC)c2)CC1 | 73 | 360 | –
14 | COc1ccc(CN2CCC(C#N)(CNC(=O)c3cc(OC)cc(OC)c3)CC2)cc1 | 53 | – | –
15 | COc1cc(OC)cc(C(=O)NCC2(C#N)CCN(CCc3ccccc3)CC2)c1 | 61.9 | 1570 | Stability [2]: Unstable
16 | N#CC1(CNC(=O)c2cc(Cl)cc(Cl)c2)CCN(Cc2cccc(C(F)(F)F)c2)CC1 | 8.76 | – | –
17 | COc1cc(OC)cc(C(=O)NCC2(C#N)CCN(Cc3ccc(C(F)(F)F)cc3)CC2)c1 | 13.9 | – | –
18 | COC(=O)C1(CNC(=O)c2cc(OC)cc(OC)c2)CCN(Cc2ccccc2C(F)(F)F)CC1 | 63.6 | 4980 | Stability [2]: Unstable
19 | CC(C)Cc1cc(C(=O)NCC2(C#N)CCN(CCc3ccccc3)CC2)nn1-c1ccccc1 | 61.9 | – | –
20 | COC(=O)C1(CNC(=O)c2cc(OC)cc(OC)c2)CCN(Cc2ccccc2OC)CC1 | 46.8 | 1900 | –
21 | NCC1(CC(=O)O)CCCCC1 | – | – | Activity (Rattus norvegicus [5]): Active; inhibition (Rattus norvegicus [6]): Active

Row | SMILES | inhibition [1] [%] | IC50 [4] [nM] | further results
22 | COc1cccc(CN2CCC(C#N)(CNC(=O)c3cc(CC(C)C)n(-c4ccccc4)n3)CC2)c1 | 60.4 | 1500 | –
23 | COC(=O)C1(CNC(=O)c2cc(Cl)cc(Cl)c2)CCN(Cc2ccc(OC)cc2)CC1 | 74.5 | – | –
24 | COc1cc(OC)cc(C(=O)NCC2(C#N)CCN(Cc3ccccc3C(F)(F)F)CC2)c1 | 45.4 | 4760 | –
25 | CC(C)Cc1cc(C(=O)NCC2(C#N)CCN(Cc3ccccc3C(F)(F)F)CC2)nn1-c1ccccc1 | 45.4 | 4760 | –
26 | CC(C)Cc1cc(C(=O)NCC2(C#N)CCN(CC3=Cc4ccccc4OC3(C)C)CC2)nn1-c1ccccc1 | 44.3 | 4730 | –
27 | COC(=O)C1(CNC(=O)c2cc(OC)cc(OC)c2)CCN(CCc2ccccc2)CC1 | 65 | – | –
28 | COC(=O)C1(CNC(=O)c2cc(Cl)cc(Cl)c2)CCN(CC2=Cc3ccccc3OC2(C)C)CC1 | 33.9 | 13800 | –
29 | COc1ccccc1CN1CCC(C#N)(CNC(=O)c2cc(CC(C)C)n(-c3ccccc3)n2)CC1 | 50.9 | – | –
30 | COC(=O)C1(CNC(=O)c2cc(Cl)cc(Cl)c2)CCN(Cc2ccc(C(F)(F)F)cc2)CC1 | 43.3 | 290 | –
31 | COC(=O)C1(CNC(=O)c2cc(Cl)cc(Cl)c2)CCN(Cc2cccc(C(F)(F)F)c2)CC1 | 72 | – | –
32 | N#CC1(CNC(=O)c2cc(Cl)cc(Cl)c2)CCN(CCc2ccccc2)CC1 | 71.8 | 360 | –
33 | COC(=O)C1(CNC(=O)c2cc(Cl)cc(Cl)c2)CCN(Cc2ccccc2OC)CC1 | 68.5 | 160 | –
34 | COC(=O)C1(CNC(=O)c2cc(Cl)cc(Cl)c2)CCN(CCc2ccccc2)CC1 | 77.2 | – | –
35 | COC(=O)C1(CNC(=O)c2cc(OC)cc(OC)c2)CCN(CC2=Cc3ccccc3OC2(C)C)CC1 | 58 | – | –
36 | COc1ccc(CN2CCC(C#N)(CNC(=O)c3cc(CC(C)C)n(-c4ccccc4)n3)CC2)cc1 | 53 | – | –
37 | COc1ccc(CN2CCC(C#N)(CNC(=O)c3cc(Cl)cc(Cl)c3)CC2)cc1 | 16.1 | – | –
38 | CC(C)Cc1cc(C(=O)NCC2(C#N)CCN(Cc3ccc(C(F)(F)F)cc3)CC2)nn1-c1ccccc1 | 13.9 | – | –
39 | COC(=O)C1(CNC(=O)c2cc(Cl)cc(Cl)c2)CCN(Cc2ccccc2C(F)(F)F)CC1 | 44.1 | – | –
40 | COC(=O)C1(CNC(=O)c2cc(OC)cc(OC)c2)CCN(Cc2cccc(C(F)(F)F)c2)CC1 | 72 | 2800 | Stability [2]: Unstable
41 | COc1cccc(CN2CCC(C#N)(CNC(=O)c3cc(OC)cc(OC)c3)CC2)c1 | 60.4 | – | –
42 | COc1cc(OC)cc(C(=O)NCC2(C#N)CCN(Cc3ccccc3OC)CC2)c1 | 50.9 | 920 | –
